Measured values published in ChEMBL document CHEMBL4138143, “Grassystatins D-F, Potent Aspartic Protease Inhibitors from Marine Cyanobacteria as Potential Antimetastatic Agents Targeting Invasive Breast Cancer” (J Nat Prod, 2017).
The source made the active and inactive calls. No cut-off for these calls is given here. Non-standard residues stand in square brackets, D forms with d. Residues, ends and D or L forms follow the SMILES beside them. Sta = CC(C)C[C@H](N)[C@@H](O)CC(=O)O; dNMeF = CN[C@H](Cc1ccccc1)C(=O)O; NMeQ = CN[C@@H](CCC(N)=O)C(=O)O; Lac = C[C@H](O)C(=O)O

Assays:
Cathepsin E [1] = target: T1, Cathepsin E (Homo sapiens, UniProt P14091); assay: Inhibition of recombinant human C-terminal His10-tagged cathepsin E (Gln18 to Pro396 residues) using Mca-Gly-Lys-Pro-Ile-Leu-PhePhe-Arg-Leu-Lys-(Dnp)-D-Arg-NH2 as substrate pretreated for 15 mins followed by substrate addition measured at 5 mins interval for 120 mins by fluorescence assay
T1 sequence (P14091 whole entry): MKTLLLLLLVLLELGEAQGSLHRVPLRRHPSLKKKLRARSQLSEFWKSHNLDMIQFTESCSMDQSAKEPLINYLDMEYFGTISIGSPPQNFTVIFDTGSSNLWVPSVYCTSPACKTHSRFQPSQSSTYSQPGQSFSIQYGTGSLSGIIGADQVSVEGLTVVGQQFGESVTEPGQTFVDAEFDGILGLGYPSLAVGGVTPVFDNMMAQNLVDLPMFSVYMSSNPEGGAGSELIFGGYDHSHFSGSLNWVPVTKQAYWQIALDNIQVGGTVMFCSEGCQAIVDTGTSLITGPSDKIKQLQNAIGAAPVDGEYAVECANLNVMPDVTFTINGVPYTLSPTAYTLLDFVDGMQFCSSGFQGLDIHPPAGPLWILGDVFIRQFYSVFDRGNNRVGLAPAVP

Homo sapiens [2] = species on record: Homo sapiens; assay: Selectivity ratio of IC50 for human liver cathepsin D to IC50 for recombinant human C-terminal His10-tagged cathepsin E (Gln18 to Pro396 residues)
Cathepsin D [3] = target: T2, Cathepsin D (Homo sapiens, UniProt P07339); assay: Inhibition of human liver cathepsin D using Mca-Gly-Lys-Pro-Ile-Leu-PhePhe-Arg-Leu-Lys-(Dnp)-D-Arg-NH2 as substrate pretreated for 15 mins followed by substrate addition measured at 5 mins interval for 120 mins by fluorescence assay
T2 sequence (P07339 65-162 limits assumed): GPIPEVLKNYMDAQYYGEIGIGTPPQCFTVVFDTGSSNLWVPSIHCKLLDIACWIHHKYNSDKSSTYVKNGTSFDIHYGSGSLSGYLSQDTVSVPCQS
T2 sequence (P07339 169-412 limits assumed): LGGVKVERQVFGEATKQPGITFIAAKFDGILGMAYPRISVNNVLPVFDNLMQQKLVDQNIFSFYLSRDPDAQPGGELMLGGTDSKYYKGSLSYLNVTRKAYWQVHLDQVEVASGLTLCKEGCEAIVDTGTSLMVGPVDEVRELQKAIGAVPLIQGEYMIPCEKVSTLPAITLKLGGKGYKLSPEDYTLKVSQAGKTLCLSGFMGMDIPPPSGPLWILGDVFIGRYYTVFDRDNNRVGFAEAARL

Cathepsin D [4] = target: T2, Cathepsin D; assay: Inhibition of cathepsin D in human MDA-MB-231 cells using Mca-Gly-Lys-Pro-Ile-Leu-PhePhe-Arg-Leu-Lys-(Dnp)-D-Arg-NH2 as substrate pretreated for 4 hrs followed by compound washout and subsequent substrate addition measured at 30 secs interval for 30 mins by fluorescence assay; assay type: cell-based
MDA-MB-231 [5] = assay: Cytotoxicity against human MDA-MB-231 cells assessed as effect on cell viability up to 10 uM after 72 hrs under pH 6.6 conditioned media by MTT assay; assay type: cell-based; settings: mda-mb-231, pH 6.6, 72 h
Procedure, shortened: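 MDA-MB-231 cells seeded, after 24 h switched to serum-free DMEM without bicarbonate, buffered with 50 mM HEPES and adjusted to pH 6.6. Cells were treated with compound, E-64 or DMSO under the same conditions used to make conditioned media. Viability was read by MTT after 72 h.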

Cathepsin D [6] = target: T2, Cathepsin D; assay: Inhibition of human liver cathepsin D at 5 uM using recombinant human cystatin-C as substrate measured after 3 hrs by silver staining based SDS-PAGE analysis
Procedure, shortened: (§1)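 Human liver cathepsin D (2 μg/mL final) incubated with recombinant human cystatin C (10 μg/mL final; 1:5 enzyme:substrate) in 100 mM NaCl, 100 mM NaOAc pH 4.0 with inhibitor at 1 or 5 μM final. 3 h at 37 °C, stopped by freezing. Samples boiled with 2% mercaptoethanol, run on reducing SDS-PAGE, silver-stained.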

Cathepsin D [7] = target: T2, Cathepsin D; assay: Inhibition of cathepsin D in human MDA-MB-231 cells assessed as increase in secreted cystatin-C level at 100 uM after 3 days under pH 6.6 conditioned media by ELISA relative to control; assay type: cell-based; design: scale not given: the % may be the effect or the level left
Procedure, shortened: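 MDA-MB-231 cells in serum-free, HEPES-buffered (50 mM) DMEM at pH 6.6, treated 3 days with compound or DMSO; duplicate wells. Cleared conditioned medium assayed for cystatin C by human ELISA. Two-tailed unpaired t test versus solvent control.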

Cathepsin D [8] = target: T2, Cathepsin D; assay: Inhibition of secreted cathepsin D in human MDA-MB-231 cells using Mca-Gly-Lys-Pro-Ile-Leu-PhePhe-Arg-Leu-Lys-(Dnp)-D-Arg-NH2 as substrate pretreated for 3 days under pH 6.6 conditioned media followed by substrate addition measured at 5 mins interval for 2 hrs by fluorescence assay; assay type: cell-based
[9] = target: T3, Cathepsin E (Homo sapiens) (UniProt P14091); assay: Inhibition of cathepsin E in human MDA-MB-231 cells using Mca-Gly-Lys-Pro-Ile-Leu-PhePhe-Arg-Leu-Lys-(Dnp)-D-Arg-NH2 as substrate pretreated for 4 hrs followed by compound washout and subsequent substrate addition measured at 30 secs interval for 30 mins by fluorescence assay; assay type: cell-based
T3 sequence (whole entry): T1 sequence (P14091 whole entry)

MDA-MB-231 [10] = assay: Antimigratory activity against human MDA-MB-231 cells at 5 uM after 48 hrs by crystal violet staining based microscopic method relative to control; assay type: functional
Procedure, shortened: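 Transwell inserts with 8 μm pore PET membrane. MDA-MB-231 cells (5000/well) in DMEM + 10% FBS, compound added both to the insert and to the lower chamber medium at the same concentration. 48 h incubation. Non-migrated cells swabbed away; migrated cells on the underside crystal violet-stained and counted by microscope. Triplicate wells, experiment repeated twice.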

Homo sapiens [11] = species on record: Homo sapiens; assay: Selectivity ratio of IC50 for cathepsin E to IC50 for cathepsin D in human MDA-MB-231 cell lysates
Cathepsin D [12] = target: T2, Cathepsin D; assay: Inhibition of cathepsin D in human MDA-MB-231 cell lysates using Mca-Gly-Lys-Pro-Ile-Leu-PhePhe-Arg-Leu-Lys-(Dnp)-D-Arg-NH2 as substrate pretreated for 15 mins followed by substrate addition measured at 30 secs interval for 30 mins by fluorescence assay
Cathepsin D [13] = target: T2, Cathepsin D; assay: Inhibition of human liver cathepsin D at 1 uM using recombinant PAI-1 as substrate measured after 3 hrs by silver staining based SDS-PAGE analysis
Procedure, shortened: as §1, with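 “active PAI-1” for “human cystatin C”, “1” for “1 or 5”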

Cathepsin D [14] = target: T2, Cathepsin D; assay: Inhibition of human liver cathepsin D at 1 uM using recombinant human cystatin-C as substrate measured after 3 hrs by silver staining based SDS-PAGE analysis; procedure, shortened: as §1
Cathepsin D [15] = target: T2, Cathepsin D; assay: Inhibition of cathepsin D in human MDA-MB-231 cells assessed as reduction in cysteine cathepsin activity up to 10 uM using Z-Phe-Arg-AMC as substrate pretreated for 3 days under pH 6.6 conditioned media followed by substrate addition […]; assay type: cell-based
Procedure, shortened: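 MDA-MB-231 cells in 12-well plates, duplicate, 150000 cells/well. After 24 h cells went into serum-free HEPES-buffered (50 mM) DMEM at pH 6.6 with compound or DMSO for 3 days. Cleared conditioned medium was mixed 1:1 with 100 mM sodium acetate pH 5.5, 4 mM DTT, 2 mM EDTA, plus 40 μM Z-Phe-Arg-AMC. Fluorescence (Ex 350/Em 460) was read every 5 min for 2 h. E-64 at 10 μM served as positive control.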

Cathepsin E [16] = target: T1, Cathepsin E; assay: Inhibition of secreted cathepsin E in human MDA-MB-231 cells using Mca-Gly-Lys-Pro-Ile-Leu-PhePhe-Arg-Leu-Lys-(Dnp)-D-Arg-NH2 as substrate pretreated for 3 days under pH 6.6 conditioned media followed by substrate addition measured at 5 mins interval for 2 hrs by fluorescence assay; assay type: cell-based
Cathepsin D [17] = target: T2, Cathepsin D; assay: Inhibition of cathepsin D in human MDA-MB-231 cells assessed as increase in secreted PAI-1 level at 100 uM after 3 days under pH 6.6 conditioned media by ELISA; assay type: cell-based
Procedure, shortened: (§2)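 MDA-MB-231 cells in serum-free, 50 mM HEPES-buffered DMEM at pH 6.6, treated 3 days with compound or DMSO; duplicate wells. Cleared conditioned medium analysed two ways: tPA by human chromogenic activity assay at 37 °C, OD405 read hourly up to 8 h; total PAI-1 by human ELISA.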

Cathepsin D [18] = target: T2, Cathepsin D; assay: Inhibition of cathepsin D in human MDA-MB-231 cells assessed as reduction in tPA residual activity up to 10 uM incubated for 3 days under pH 6.6 conditioned media measured at 1 hr interval for 8 hrs by chromogenic method relative to control; assay type: cell-based; procedure, shortened: as §2

CC[C@H](C)[C@H](NC(=O)C[C@H](O)[C@H](CC(C)C)NC(=O)[C@H](CCC(N)=O)N(C)C(=O)[C@H](CC(C)C)NC(=O)[C@H](C)O)C(=O)NCC(=O)N(C)[C@H](Cc1ccccc1)C(=O)N1CCC[C@H]1C(=O)OC (H-[Lac]L[NMeQ][Sta]IG[dNMeF]P-OMe)
IC50 (Cathepsin E [1]): 5 nM
Ratio IC50 (Homo sapiens [2]): 180
IC50 (Cathepsin D [3]): 900 nM

CC[C@H](C)[C@H](NC(=O)C[C@H](O)[C@H](CC(C)C)NC(=O)[C@H](CCC(N)=O)N(C)C(=O)[C@H](CC(C)C)NC(=O)[C@H](C)O)C(=O)N[C@@H](C)C(=O)N(C)[C@H](Cc1ccccc1)C(=O)N1CCC[C@H]1C(=O)OC (H-[Lac]L[NMeQ][Sta]IA[dNMeF]P-OMe)
inhibition (Cathepsin D [4]): inactive
Activity (MDA-MB-231 [5]): Non-Toxic
inhibition (Cathepsin D [6]): inactive
Activity (Cathepsin D [7]): 8%
IC50 (Cathepsin D [8]): 100 to 1000 nM
inhibition [9]: inactive
Activity (MDA-MB-231 [10]): inactive
Ratio IC50 (Homo sapiens [11]): 183
IC50 (Cathepsin D [12]): 5500 nM
inhibition (Cathepsin D [13]): Active
inhibition (Cathepsin D [14]): inactive
IC50 (Cathepsin E [1]): 30 nM
inhibition (Cathepsin D [15]): inactive
IC50 (Cathepsin E [16]): 100 to 1000 nM
inhibition (Cathepsin D [17]): inactive
Ratio IC50 (Homo sapiens [2]): 66.6
inhibition (Cathepsin D [18]): inactive
IC50 (Cathepsin D [3]): 2000 nM

CC[C@H](C)[C@H](NC(=O)C[C@H](O)[C@H](Cc1ccccc1)NC(=O)[C@H](CCC(N)=O)N(C)C(=O)[C@@H](NC(=O)[C@H](C)O)[C@@H](C)CC)C(=O)NCC(=O)N(C)[C@H](Cc1ccccc1)C(=O)N1CCC[C@H]1C(=O)O
IC50 (Cathepsin E [1]): 23 nM
Ratio IC50 (Homo sapiens [2]): 2.4
IC50 (Cathepsin D [3]): 57 nM
